Common to all, as to type: cell-based
For assay [1], the system named is MCF7. Briefly: Inhibition of microtubule cytoskeleton polymerization in human MCF7 cells assessed as repolymerization at 250 nM cells preincubated on ice followed rewarmed to 37 degC in presence of compound for 30 mins by Hoechst 33342 staining-based confocal fluorescence microscopy. In a few lines:
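No pre-treatment: after 42 h on coverslips, MCF-7 cells were held on ice for 30 min to depolymerise microtubules. A cold control set was fixed at once; the rest were rewarmed for 30 min at 37 °C/5% CO2 with 250 nM compound or 0.01% DMSO. All were fixed in methanol at −20 °C, stained for α-tubulin and Hoechst, and examined by confocal imaging. There were three independent experiments.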

In assay [2] the test system is MCF7. Briefly: Inhibition of microtubule cytoskeleton polymerization in human MCF7 cells assessed as repolymerization at 250 nM pretreated for 6 hrs followed by incubation for 30 mins on ice then rewarmed to 37 degC for 30 mins by Hoechst 33342 staining-based confocal fluorescence microscopy. The method in brief:
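Pre-treatment: MCF-7 cells on coverslips were exposed to 250 nM compound or 0.01% DMSO for 6 h, then held at 4 °C on ice for 30 min. One set was fixed after cold depolymerisation; the others were returned to 37 °C/5% CO2 for 30 min to repolymerise. Cells were fixed in −20 °C methanol, stained for α-tubulin and Hoechst, and imaged by confocal microscopy. There were three independent experiments.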

Assay [3] deals with MCF7. In words: Induction of microtubule cytoskeleton destabilization in human MCF7 cells assessed as accumulation of binucleate cells at 250 nM after 6 hrs by Hoechst 33342 staining-based confocal fluorescence microscopy. In a few lines: (§1)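 MCF-7 cells in RPMI 1640 with 10% FBS were grown on glass coverslips for 42 h to 70–80% confluency. They were exposed to 250 nM compound or 0.01% DMSO for 6 h, then fixed in methanol at −20 °C for 10 min. Staining used anti-α-tubulin (1:2000) with Alexa488 secondary (1:400) and Hoechst 33342 (1 μg/ml), imaged by confocal microscopy (63x oil). There were three independent experiments, each in duplicate.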

Assay [4] deals with MCF7. Briefly: Induction of microtubule cytoskeleton destabilization in human MCF7 cells assessed as uncongressed/misaligned chromosomes at 250 nM after 6 hrs by Hoechst 33342 staining-based confocal fluorescence microscopy. The method in brief: as §1
The subject of assay [5] is MCF7. Briefly: Induction of microtubule cytoskeleton destabilization in human MCF7 cells assessed as abberation in spindle morphology and polarity at 250 nM after 6 hrs by Hoechst 33342 staining-based confocal fluorescence microscopy. In a few lines: as §1
Assay [6] relates to MCF7. Briefly: Induction of microtubule cytoskeleton destabilization in human MCF7 cells assessed as shorter and more disorderd microtubule at 250 nM after 6 hrs by Hoechst 33342 staining-based confocal fluorescence microscopy. In a few lines: as §1
Assay [7] has as its system MCF7. Briefly: Induction of microtubule cytoskeleton destabilization in human MCF7 cells assessed as nuclear atypia at 250 nM after 6 hrs by Hoechst 33342 staining-based confocal fluorescence microscopy. The method in brief:
as §1

Assay [8] deals with MCF7. In words: Induction of microtubule cytoskeleton destabilization in human MCF7 cells assessed as pyknosis at 250 nM after 6 hrs by Hoechst 33342 staining-based confocal fluorescence microscopy. In a few lines: as §1

This note sets out measurements from ChEMBL document CHEMBL3769301, “Novel cis-selective and non-epimerisable C3 hydroxy azapodophyllotoxins targeting microtubules in cancer cells” (Eur J Med Chem, 2016).

Molecules are shown by their SMILES. Active and inactive are the calls of the source. The rule behind the calls is not given here.

For `O=C1OC[C@]2(O)Nc3c(c4cccnc4c4ncccc34)[C@@H](c3ccccc3C(F)(F)F)[C@@H]12` (mixture of isomers), the inhibition result in assay [1] and in assay [2] was “inactive” throughout. The result in assay [3], in assay [4], in assay [5], in assay [6], in assay [7] and in assay [8] was Active.
As for `O=C1OC[C@]2(O)Nc3c(c4cccnc4c4ncccc34)[C@@H](c3ccccc3OC(F)(F)F)[C@H]12` (mixture of isomers), the inhibition entry in assay [1] and in assay [2] was “inactive” in each case. The result in assay [3], in assay [4], in assay [5], in assay [6], in assay [7] and in assay [8] was Active.
Turning to `COc1cc([C@@H]2c3cc4c(cc3[C@H](O)[C@H]3COC(=O)[C@H]23)OCO4)cc(OC)c1OC`, the result in assay [7] and in assay [8] was Active.
